pIC50: −log10 of the molar value.
Key:
Aminopeptidase N = Aminopeptidase N (Homo sapiens, UniProt P15144); experiment: Inhibitory activity against aminopeptidase N assayed by the L-Ala-MCA method.
Dipeptidyl peptidase 4 = Dipeptidyl peptidase 4 (Homo sapiens, UniProt P27487); experiment: Inhibitory activity against dipeptidyl peptidase IV (DPP- IV)
How it was run: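 Enzymatic activity was measured in intact cells (DPP-IV as a membrane-associated ecto enzyme) using glycyl-L-proline 4-methylcoumaryl-7-amide (Gly-Pro-AMC) as the substrate.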

Chain of Dipeptidyl peptidase 4 (P27487 whole entry): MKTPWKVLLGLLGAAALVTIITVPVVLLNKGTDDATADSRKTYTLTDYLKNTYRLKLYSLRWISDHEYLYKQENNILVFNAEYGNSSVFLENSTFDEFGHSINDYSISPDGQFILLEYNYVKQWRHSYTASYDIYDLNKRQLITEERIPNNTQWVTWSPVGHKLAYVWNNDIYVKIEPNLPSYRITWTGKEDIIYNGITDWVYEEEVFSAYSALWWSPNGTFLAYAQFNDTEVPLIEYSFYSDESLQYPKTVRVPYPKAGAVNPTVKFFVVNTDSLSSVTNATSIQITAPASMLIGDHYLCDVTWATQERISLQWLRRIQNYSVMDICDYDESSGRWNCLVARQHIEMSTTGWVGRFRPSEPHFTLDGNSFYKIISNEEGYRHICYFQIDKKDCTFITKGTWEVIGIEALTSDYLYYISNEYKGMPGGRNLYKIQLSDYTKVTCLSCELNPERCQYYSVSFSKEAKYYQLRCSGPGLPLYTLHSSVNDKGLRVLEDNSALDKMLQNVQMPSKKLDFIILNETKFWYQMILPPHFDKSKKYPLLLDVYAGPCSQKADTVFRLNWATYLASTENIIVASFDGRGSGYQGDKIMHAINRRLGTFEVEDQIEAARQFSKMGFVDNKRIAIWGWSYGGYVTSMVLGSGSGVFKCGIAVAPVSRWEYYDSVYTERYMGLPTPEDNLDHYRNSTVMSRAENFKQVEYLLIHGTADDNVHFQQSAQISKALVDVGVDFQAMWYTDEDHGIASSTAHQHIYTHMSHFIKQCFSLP
Chain of Aminopeptidase N (P15144 whole entry): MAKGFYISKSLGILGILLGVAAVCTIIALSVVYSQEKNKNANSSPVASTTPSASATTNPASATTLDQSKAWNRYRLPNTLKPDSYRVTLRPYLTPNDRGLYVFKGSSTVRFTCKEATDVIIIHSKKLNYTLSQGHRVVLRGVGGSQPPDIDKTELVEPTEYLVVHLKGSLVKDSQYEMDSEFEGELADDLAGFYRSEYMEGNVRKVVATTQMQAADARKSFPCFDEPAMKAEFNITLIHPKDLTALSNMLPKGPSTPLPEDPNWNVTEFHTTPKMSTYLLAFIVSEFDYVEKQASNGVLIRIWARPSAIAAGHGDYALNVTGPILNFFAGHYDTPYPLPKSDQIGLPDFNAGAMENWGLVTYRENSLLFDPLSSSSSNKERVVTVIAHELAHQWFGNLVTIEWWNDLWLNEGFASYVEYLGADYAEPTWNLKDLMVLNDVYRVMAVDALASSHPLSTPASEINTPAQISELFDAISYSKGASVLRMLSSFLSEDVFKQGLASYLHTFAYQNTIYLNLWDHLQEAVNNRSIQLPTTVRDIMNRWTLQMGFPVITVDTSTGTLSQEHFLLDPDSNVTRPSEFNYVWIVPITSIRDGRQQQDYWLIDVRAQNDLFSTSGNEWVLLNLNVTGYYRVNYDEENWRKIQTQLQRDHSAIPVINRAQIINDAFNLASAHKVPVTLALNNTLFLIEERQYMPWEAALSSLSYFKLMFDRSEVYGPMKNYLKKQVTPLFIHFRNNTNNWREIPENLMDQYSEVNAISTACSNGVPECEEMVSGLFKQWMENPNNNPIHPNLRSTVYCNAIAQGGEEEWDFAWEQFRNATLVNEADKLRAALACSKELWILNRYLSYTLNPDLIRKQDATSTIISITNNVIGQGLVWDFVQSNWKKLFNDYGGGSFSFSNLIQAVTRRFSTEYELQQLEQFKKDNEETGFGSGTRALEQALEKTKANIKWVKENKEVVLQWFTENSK

SMILES	pIC50 (Aminopeptidase N)	pIC50 (Dipeptidyl peptidase 4)
Cc1cccc(C)c1N1C(=O)c2cccc(O)c2C1=O	3.58	
O=C1Cc2ccccc2C(=O)N1c1ccccc1	3.40	< 3.38
Cc1ccc(C)c(N2C(=O)Cc3ccccc3C2=O)c1	4.22	< 3.42
CCc1ccccc1N1C(=O)Cc2ccccc2C1=O	4.17	< 3.42
Cc1cc(C)cc(N2C(=O)Cc3ccccc3C2=O)c1	4.63	< 3.42
Cc1cccc(N2C(=O)Cc3ccccc3C2=O)c1C	3.95	< 3.42
CC(C)c1cccc(C(C)C)c1N1C(=O)c2ccccc2C1=O	< 3.49	
Cc1cccc(C)c1N1C(=O)c2ccccc2C1=O	< 3.40	
CC(C)c1cccc(C(C)C)c1N1C(=O)c2cc3ccccc3cc2C1=O	< 3.55	
Cc1ccc(N2C(=O)Cc3ccccc3C2=O)c(C)c1	3.73	< 3.42
CC(C)c1cccc(C(C)C)c1N1C(=O)c2cccc(N)c2C1=O	4.68	
CC(C)c1cccc(C(C)C)c1N1C(=O)c2cccc([N+](=O)[O-])c2C1=O	< 3.55	
CC(C)c1cccc(C(C)C)c1N1C(=O)c2ccc([N+](=O)[O-])cc2C1=O	< 3.55	
Cc1cccc(C)c1N1C(=O)Cc2ccccc2C1=O	3.80	< 3.42

Results, then the compound that gave them:

pIC50 (Aminopeptidase N)	pIC50 (Dipeptidyl peptidase 4)	SMILES
	4.06	Cc1cccc(C)c1N1C(=O)c2ccc(N)cc2C1=O
	4.18	CC(C)c1cccc(C(C)C)c1N1C(=O)c2ccc(O)cc2C1=O
< 3.43	< 3.43	Cc1cccc(C)c1N1C(=O)c2cccc(N)c2C1=O
3.84	< 3.49	O=C1Cc2ccccc2C(=O)N1c1c(Cl)cccc1Cl
4.96	< 3.51	CC(C)c1cccc(C(C)C)c1N1C(=O)Cc2ccccc2C1=O
< 3.45	< 3.45	CC(C)c1ccc(N2C(=O)Cc3ccccc3C2=O)cc1
	4.13	Cc1cccc(C)c1N1C(=O)c2ccc(O)cc2C1=O
< 3.33	4.06	O=C([C@@H]1CCCN1)N1CCC[C@H]1B(O)O
3.71	< 3.45	CC(C)c1ccccc1N1C(=O)Cc2ccccc2C1=O
3.52	< 3.45	CCc1cccc(CC)c1N1C(=O)c2ccccc2C1=O
< 3.51	< 3.51	CCc1cccc(CC)c1N1C(=O)c2ccc([N+](=O)[O-])cc2C1=O
	4.36	CC(C)c1cccc(C(C)C)c1N1C(=O)c2cccc(O)c2C1=O
	< 3.47	CCc1cccc(CC)c1N1C(=O)Cc2ccccc2C1=O
3.96	< 3.43	COc1ccccc1N1C(=O)Cc2ccccc2C1=O
	4.36	CCc1cccc(CC)c1N1C(=O)c2ccc(O)cc2C1=O
5.50	< 3.45	CSc1ccccc1N1C(=O)Cc2ccccc2C1=O
	3.60	CC(C)c1cccc(C(C)C)c1N1C(=O)c2ccc(N)cc2C1=O
	< 3.49	CC(C)C[C@H](NC(=O)C(O)[C@H](N)Cc1ccccc1)C(=O)O (single isomer, unassigned) [UBENIMEX]
6.08	< 3.59	CCCCC[C@H](CC(=O)NO)C(=O)N[C@H](C(=O)N1CCC[C@H]1CO)C(C)C [ACTINONIN]

From ChEMBL document CHEMBL1131596, “Novel potent nonpeptide aminopeptidase N inhibitors with a cyclic imide skeleton” (J Med Chem, 1998)
